According to ChEMBL document CHEMBL1275519, “In vivo pharmacodynamics of ceftobiprole against multiple bacterial pathogens in murine thigh and lung infection models” (Antimicrob Agents Chemother, 2008):
≈ marks a conversion by molar mass, not a printed value.

Experiments:
[1] = T>MIC in methicillin-resistant Staphylococcus aureus 22115 infected CD1 neutropenic mouse at static dose of 16.9 mg/kg, sc administered every 6 hrs; assay type: functional; details: route subcutaneous
Staphylococcus aureus [2] = experiment: Antimicrobial activity against methicillin-resistant Staphylococcus aureus 11888 by broth dilution method; assay type: functional
Summary of the method: (§1)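 Ceftobiprole MIC by broth microdilution per Clinical and Laboratory Standards Institute (formerly NCCLS) methods, using ceftobiprole standard powder.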

[3] = T>MIC in Streptococcus pneumoniae MNO-418 infected CD1 neutropenic mouse at static dose of 0.238 mg/kg, sc administered every 6 hrs; assay type: functional; details: route subcutaneous
Summary of the method: (§2)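 Neutropenic mice (cyclophosphamide i.p. 150 and 100 mg/kg, 4 and 1 days pre-infection) given 0.1 ml thigh inoculum (1:10 dilution of 10^8 CFU/ml), then treated from 2 h post-infection for 24 h with s.c. ceftobiprole medocaril (0.010–160 mg/kg) at varied intervals. Thigh CFU plated from homogenates. Static dose came from a sigmoid Hill model, and T>MIC was estimated from mouse PK and MIC.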

[4] = T>MIC in Staphylococcus aureus ATCC Smith infected CD1 neutropenic mouse at static dose of 4.21 mg/kg, sc administered every 6 hrs; assay type: functional; details: route subcutaneous; summary of the method: as §2
[5] = T>MIC in Pseudomonas aeruginosa ATCC 27853 infected CD1 neutropenic mouse at 2-log kill dose of 110 mg/kg, sc administered every 3 hrs; assay type: functional; details: route subcutaneous
Streptococcus pneumoniae [6] = experiment: Antimicrobial activity against Streptococcus pneumoniae CDC 673 by broth dilution method; assay type: functional; summary of the method: as §1
[7] = T>MIC in Streptococcus pneumoniae CDC 673 infected CD1 neutropenic mouse at static dose of 6.68 mg/kg, sc administered every 6 hrs; assay type: functional; details: route subcutaneous; summary of the method: as §2
Staphylococcus aureus [8] = experiment: Antimicrobial activity against Staphylococcus aureus ATCC 33591 by broth dilution method; assay type: functional; summary of the method: as §1
Streptococcus pneumoniae [9] = experiment: Antimicrobial activity against Streptococcus pneumoniae CDC 1293 by broth dilution method; assay type: functional
Summary of the method: (§3)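 Ceftobiprole MIC determined by CLSI (NCCLS) broth microdilution.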

[10] = T>MIC in Streptococcus pneumoniae MNO-418 infected CD1 neutropenic mouse at 2-log kill dose of 0.624 mg/kg, sc administered every 6 hrs; assay type: functional; details: route subcutaneous
[11] = T>MIC in Streptococcus pneumoniae CDC 1329 infected CD1 neutropenic mouse at static dose of 2.93 mg/kg, sc administered every 6 hrs; assay type: functional; details: route subcutaneous; summary of the method: as §2
[12] = AUC in CD1 neutropenic mouse with bacterial infection in thigh at 40 mg/kg, sc; assay type: ADME, organism-based; design: dose 40 mg/kg, route subcutaneous; details: plasma
Summary of the method: (§4)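 Neutropenic thigh-infected mice (cyclophosphamide i.p. 150 mg/kg day −4, 100 mg/kg day −1) given single s.c. ceftobiprole medocaril doses; two groups of three mice per dose bled retro-orbitally at 0.5–6 h, each animal 3–4 times. Total serum drug measured by agar diffusion bioassay with E. coli NIH-J (linear 0.25–256 μg/ml). Cmax, t1/2 and AUC from one-compartment model.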

Streptococcus pneumoniae [13] = experiment: Antimicrobial activity against Streptococcus pneumoniae CDC 1329 by broth dilution method; assay type: functional; summary of the method: as §3
[14] = T>MIC in methicillin-resistant Staphylococcus aureus 11888 infected CD1 neutropenic mouse at static dose of 22.6 mg/kg, sc administered every 6 hrs; assay type: functional; details: route subcutaneous
Streptococcus pneumoniae [15] = experiment: Antimicrobial activity against Streptococcus pneumoniae ATCC 10813 by broth dilution method; assay type: functional; summary of the method: as §3
[16] = T>MIC in Streptococcus pneumoniae CDC-145 infected CD1 neutropenic mouse at static dose of 0.956 mg/kg, sc administered every 6 hrs; assay type: functional; details: route subcutaneous; summary of the method: as §2
Staphylococcus aureus [17] = experiment: Antimicrobial activity against methicillin-resistant Staphylococcus aureus 12248 by broth dilution method; assay type: functional; summary of the method: as §1
[18] = T>MIC in Streptococcus pneumoniae ATCC 10813 infected CD1 neutropenic mouse at static dose of 0.180 mg/kg, sc administered every 6 hrs; assay type: functional; details: dose 0.18 mg/kg; route subcutaneous; summary of the method: as §2
[19] = Half life in CD1 neutropenic mouse with bacterial infection in thigh at 160 mg/kg, sc; assay type: ADME, organism-based; design: dose 160 mg/kg, route subcutaneous; details: in vivo; summary of the method: as §4
[20] = T>MIC in Staphylococcus aureus ATCC Smith infected CD1 neutropenic mouse at 2-log kill dose of 9.60 mg/kg, sc administered every 6 hrs; assay type: functional; details: dose 9.6 mg/kg; route subcutaneous
[21] = T>MIC in Klebsiella pneumoniae infected CD1 neutropenic mouse at 2-log kill dose of 43.8 mg/kg, sc administered every 6 hrs; assay type: functional; details: route subcutaneous
[22] = T>MIC in methicillin-resistant Staphylococcus aureus 12248 infected CD1 neutropenic mouse at static dose of 29.2 mg/kg, sc administered every 6 hrs; assay type: functional; details: route subcutaneous
[23] = T>MIC in methicillin-resistant Staphylococcus aureus WIS-1 infected CD1 neutropenic mouse at 2-log kill dose of 53.9 mg/kg, sc administered every 6 hrs; assay type: functional; details: route subcutaneous
[24] = T>MIC in Streptococcus pneumoniae CDC 1293 infected CD1 neutropenic mouse at 2-log kill dose of 3.55 mg/kg, sc administered every 6 hrs; assay type: functional; details: route subcutaneous
[25] = Cmax in CD1 neutropenic mouse with bacterial infection in thigh at 40 mg/kg, sc; assay type: ADME, organism-based; design: dose 40 mg/kg, route subcutaneous; details: in vivo; summary of the method: as §4
Staphylococcus aureus [26] = experiment: Antimicrobial activity against Staphylococcus aureus ATCC 29213 by broth dilution method; assay type: functional; summary of the method: as §1
[27] = T>MIC in Staphylococcus aureus ATCC 33591 infected CD1 neutropenic mouse at static dose of 7.91 mg/kg, sc administered every 6 hrs; assay type: functional; details: route subcutaneous; summary of the method: as §2
Staphylococcus aureus [28] = experiment: Antimicrobial activity against Staphylococcus aureus ATCC 22923 by broth dilution method; assay type: functional; summary of the method: as §1
[29] = T>MIC in Enterobacter cloacae 4567 infected CD1 neutropenic mouse at static dose of 3.28 mg/kg, sc administered every 3 hrs; assay type: functional; details: route subcutaneous; summary of the method: as §2
[30] = AUC in CD1 neutropenic mouse with bacterial infection in thigh at 160 mg/kg, sc; assay type: ADME, organism-based; design: dose 160 mg/kg, route subcutaneous; details: plasma; summary of the method: as §4
[31] = T>MIC in Staphylococcus aureus […] infected CD1 neutropenic mouse at 2-log kill dose of 10.3 mg/kg, sc administered every 6 hrs; assay type: functional; details: route subcutaneous
[32] = T>MIC in methicillin-resistant Staphylococcus aureus 11888 infected CD1 neutropenic mouse at 2-log kill dose of 40.2 mg/kg, sc administered every 6 hrs; assay type: functional; details: route subcutaneous
[33] = T>MIC in Streptococcus pneumoniae ATCC 10813 infected CD1 neutropenic mouse at 2-log kill dose of 0.552 mg/kg, sc administered every 6 hrs; assay type: functional; details: route subcutaneous

SMILES: Nc1nc(/C(=N/O)C(=O)N[C@@H]2C(=O)N3C(C(=O)O)=C(/C=C4\CCN([C@@H]5CCNC5)C4=O)CS[C@H]23)ns1 [CEFTOBIPROLE]
- fT>MIC [1]: 25.4%
- MIC (Staphylococcus aureus [2]): 2 µg/mL (≈ 3.74 µM)
- fT>MIC [3]: 21.3%
- fT>MIC [4]: 19.6%
- fT>MIC [5]: 98.8%
- MIC (Streptococcus pneumoniae [6]): 1 µg/mL (≈ 1.87 µM)
- fT>MIC [7]: 18.5%
- MIC (Staphylococcus aureus [8]): 1 µg/mL (≈ 1.87 µM)
- MIC (Streptococcus pneumoniae [9]): 0.5 µg/mL (≈ 0.935 µM)
- fT>MIC [10]: 31.8%
- fT>MIC [11]: 22.2%
- AUC [12]: 27.8 µg·h/mL
- MIC (Streptococcus pneumoniae [13]): 0.25 µg/mL (≈ 0.468 µM)
- fT>MIC [14]: 22.5%
- MIC (Streptococcus pneumoniae [15]): 0.03 µg/mL (≈ 0.0561 µM)
- fT>MIC [16]: 15.2%
- MIC (Staphylococcus aureus [17]): 2 µg/mL (≈ 3.74 µM)
- fT>MIC [18]: 19.4%
- half-life [19]: 31.7 min
- fT>MIC [20]: 25.9%
- fT>MIC [21]: 59.2%
- fT>MIC [22]: 24.5%
- fT>MIC [23]: 39.1%
- fT>MIC [24]: 18.4%
- Cmax [25]: 31200 ng/mL
- MIC (Staphylococcus aureus [26]): 0.5 µg/mL (≈ 0.935 µM)
- fT>MIC [27]: 19.1%
- MIC (Staphylococcus aureus [28]): 0.5 µg/mL (≈ 0.935 µM)
- fT>MIC [29]: 35.6%
- AUC [30]: 213 µg·h/mL
- fT>MIC [31]: 26.5%
- fT>MIC [32]: 27.4%
- fT>MIC [33]: 24.8%
